Measurements taken from ChEMBL document CHEMBL4130446, “Environmentally Friendly Procedure Based on Supercritical Fluid Chromatography and Tandem Mass Spectrometry Molecular Networking for the Discovery of Potent Antiviral Compounds from Euphorbia semiperfoliata” (J Nat Prod, 2017).

Key:
Chikungunya virus = assay: Antiviral activity against Chikungunya virus Indian ocean strain 899 infected in African green monkey Vero cells assessed as reduction in virus-induced cytopathic effect by MTS assay; assay type: functional, organism-based; conditions: Indian ocean 899, Vero
[1] = Cytotoxicity against African green monkey Vero cells assessed as morphological changes by microscopic method; assay type: cell-based; conditions: chlorocebus sabaeus
[2] = Cytotoxicity against human MT2 cells by Celltiter-Glo assay; assay type: cell-based
[3] = Selectivity index, ratio of CC50 for human MT2 cells to EC50 for HIV NL4.3 harboring renilla luciferase infected in human MT2 cells; assay type: toxicity, cell-based; conditions: read-out: Ratio CC50/EC50
Summary of the method: (§1)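 Selectivity index is CC50 divided by EC50: Vero CC50 over CHIKV EC50, or MT-2 CC50 over NL4.3-Ren EC50 (HIV). Inputs are in μM unless stated otherwise.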

[4] = system: Human immunodeficiency virus; assay: Antiviral activity against HIV NL4.3 harboring renilla luciferase infected in human MT2 cells pretreated for 2 hrs followed by viral infection measured after 48 to 96 hrs post infection by luciferase reporter gene assay; assay type: functional, organism-based; conditions: Human immunodeficiency virus 1, NL4.3, MT2
Summary of the method: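 Recombinant NL4.3-Ren virus assay in MT-2 cells. EC50 is given in μM unless stated otherwise.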

[5] = Selectivity index, ratio of CC50 for African green monkey Vero cells to EC50 for Chikungunya virus Indian ocean strain 899 infected in African green monkey Vero cells; assay type: toxicity; conditions: read-out: Ratio CC50/EC50; summary of the method: as §1

| SMILES | EC50 (Chikungunya virus) [µM] | CC50 [1] [µM] | CC50 [2] [µM] | selectivity ratio [3] | EC50 [4] [µM] | selectivity ratio [5] |
| --- | --- | --- | --- | --- | --- | --- |
| C/C=C(\C)C(=O)O[C@@H]1[C@@H](C)[C@]2(O)[C@@H]3C=C(C)C(=O)[C@@H]3CC(CO)=C[C@H]2[C@@H]2C(C)(C)[C@]12OC(=O)C(C)C | 17 | 116 | > 50 | > 12 | 4.19 | 7 |
| CC(=O)O[C@@H]1[C@@H](C)[C@]2(O)[C@@H]3C=C(C)C(=O)[C@H]3CC(CO)=C[C@H]2[C@@H]2C(C)(C)[C@]12OC(=O)C(C)C | 0.44 | 172 | > 50 | > 919 | 0.054 | 390 |
| C=C1[C@H](OC(C)=O)[C@@H](O)[C@@H](OC(C)=O)C(C)(C)/C=C/[C@@H](C)C(=O)[C@@]2(OC(C)=O)C[C@@](C)(OC(C)=O)[C@H](OC(C)=O)[C@@H]2[C@H]1OC(C)=O | > 153 | – | – | – | – | – |
| C/C=C(\C)C(=O)O[C@@H]1[C@@H](C)[C@]2(O)[C@@H]3C=C(C)C(=O)[C@H]3CC(C)=C[C@H]2[C@@H]2C(C)(C)[C@]12OC(=O)C(C)C | – | 154 | > 50 | – | – | – |
| C/C=C(\C)C(=O)O[C@@H]1[C@@H](C)[C@]2(O)[C@@H]3C=C(C)C(=O)[C@H]3CC(CO)=C[C@H]2[C@@H]2C(C)(C)[C@]12OC(=O)C(C)C | 1 | 20 | > 50 | > 3920 | 0.013 | 25 |
| CCCCCCCCCCCCCC(=O)O[C@@H]1[C@@H](C)[C@@]2(O)[C@@H](C=C(CO)C[C@]3(O)C(=O)C(C)=C[C@@H]23)[C@@H]2C(C)(C)[C@]12OC(C)=O [PHORBOL MYRISTATE ACETATE] | – | – | – | – | – | 1960 |
| CC(=O)O[C@@]12C[C@@H](C)[C@@]3(O)[C@@H](C=C(CO)C[C@]4(O)C(=O)C(C)=C[C@@H]34)[C@@H]1C2(C)C [PROSTRATIN] | – | – | > 50 | > 22 | 0.226 | 30 |
| C=C1[C@H](OC(C)=O)[C@@H](OC(C)=O)[C@@H](OC(C)=O)C(C)(C)/C=C/[C@@H](C)C(=O)[C@@]2(OC(C)=O)C[C@@](C)(OC(C)=O)[C@H](OC(C)=O)[C@@H]2[C@H]1OC(C)=O | 13.8 | > 144 | – | – | – | > 10 |
